According to ChEMBL document CHEMBL4038341, “Optimization of Allosteric With-No-Lysine (WNK) Kinase Inhibitors and Efficacy in Rodent Hypertension Models” (J Med Chem, 2017):
In brackets after ≈: the same amount, converted by molar mass. One block for each molecule: values may come before it. Activity calls are given as the source filed them. The rule behind the calls is not given here.

Key:
[1] = biological target: T1, Serine/threonine-protein kinase WNK1 (Homo sapiens, UniProt Q9H4A3); experiment: Allosteric inhibition of recombinant human N-terminal GST-tagged WNK1 catalytic domain (1 to 491 residues) expressed in baculovirus expression system using fluorescein-labeled OSR1 peptide as substrate after 3 hrs by mobility shift assay
Rattus norvegicus [2] = experiment: Anti-hypertensive activity in […] rat assessed as induction of diuresis at 10 mg/kg, po administered as single dose on day 2,3 and 4 measured for 7 hrs post dose; format: functional, organism-based
Method in brief: (§1)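 Spontaneously hypertensive rats got single ascending oral doses on successive days (vehicle, then 10, 30, then 100 mg kg−1). Urine was collected in metabolic cages over 7 h for volume and sodium and potassium excretion. n = 4 per group, mean ± SEM, one-way ANOVA with Bonferroni post-test versus vehicle.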

Rattus norvegicus [3] = experiment: Anti-hypertensive activity in […] rat assessed as induction of natriuresis at 10 mg/kg, po administered as single dose on day 2,3 and 4 measured for 7 hrs post dose; format: functional, organism-based
Method in brief: as §1

[4] = biological target: T1, Serine/threonine-protein kinase WNK1; experiment: Non-competitive inhibition of recombinant human N-terminal GST-tagged WNK1 (1 to 491 residues) expressed in baculovirus expression system using fluorescein-labeled OSR1 peptide as substrate measured every 3 mins from 90 to 250 mins in presence of varying concentration of ATP by Michaelis-Menten plot-based analysis
[5] = biological target: T1, Serine/threonine-protein kinase WNK1; experiment: Allosteric inhibition of recombinant human N-terminal GST-tagged WNK1 catalytic domain (1 to 491 residues) expressed in baculovirus expression system using fluorescein-labeled OSR1 peptide as substrate after 3 hrs by HTRF assay
Mus musculus [6] = experiment: Anti-hypertensive activity in human WNK1 transgenic FVB mouse assessed plasma concentration required for SBP reducing activity at 30 mg/kg, po via gavage measured after 7 hrs; format: functional, organism-based; conditions: tested as the 2H-labelled form
Method in brief: (§2)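 A separate cohort of human WNK1-overexpressing FVB mice was dosed 30 mg kg−1 p.o. Venous blood samples were taken over time to 7 h for plasma drug concentration. n = 3.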

[7] = Clearance in Sprague-Dawley rat at 0.5 mg/kg, iv measured up to 7 hrs post dose by HPLC analysis; format: ADME, organism-based; conditions: in vivo
[8] = Cmax in Sprague-Dawley rat at 1.5 mg/kg, po measured up to 7 hrs post dose by HPLC analysis; format: ADME, organism-based; set-up: dose 1.5 mg/kg, route oral; conditions: in vivo
[9] = biological target: Tyrosine-protein kinase BTK (Homo sapiens) (UniProt Q06187); experiment: Inhibition of human full length BTK expressed in mammalian expression system at 10 uM by kinomescan assay
Method in brief: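 Binding panel of 440 human kinases (KINOMEscan) at a 10 μM screening concentration. Percent inhibition per kinase, with >35% inhibition flagged as significant.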

[10] = AUC in Sprague-Dawley rat at 1.5 mg/kg, po measured up to 7 hrs post dose by HPLC analysis; format: ADME, organism-based; set-up: time < 7 hr, dose 1.5 mg/kg, route oral; conditions: in vivo
Rattus norvegicus [11] = experiment: Anti-hypertensive activity in […] rat assessed as reduction in blood pressure at 100 mg/kg, po measured for 7 hrs post dose; format: functional, organism-based; conditions: tested as the 2H-labelled form
Rattus norvegicus [12] = experiment: Anti-hypertensive activity in […] rat assessed as reduction in stroke volume at 100 mg/kg, po measured for 7 hrs post dose; format: functional, organism-based; conditions: tested as the 2H-labelled form
Mus musculus [13] = experiment: Anti-hypertensive activity in po dosed human WNK1 transgenic FVB mouse assessed as reduction in blood pressure administered via gavage measured every 10 minutes for 15 seconds after 2 hrs; format: functional, organism-based; conditions: tested as the 2H-labelled form
Method in brief: (§3)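 Conscious FVB mice overexpressing human WNK1, with implanted radiotelemetry devices, received single oral doses of 10, 30 or 100 mg kg−1. Systolic blood pressure was read as peak and time-weighted average against the 24 h before treatment. n = 4 per group, mean ± SEM, two-way ANOVA with Bonferroni post-test versus vehicle.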

[14] = Oral bioavailability in Sprague-Dawley rat at 1.5 mg/kg measured up to 7 hrs post dose by HPLC analysis; format: ADME, organism-based; conditions: in vivo
[15] = Half life in rat liver microsomes; format: ADME, microsome
Rattus norvegicus [16] = experiment: Increase in heart rate in […] rat at 100 mg/kg, po measured for 7 hrs post dose; format: functional, organism-based; conditions: tested as the 2H-labelled form
Rattus norvegicus [17] = experiment: Anti-hypertensive activity in […] rat assessed as reduction in total peripheral resistance at 100 mg/kg, po measured for 7 hrs post dose; format: functional, organism-based; conditions: tested as the 2H-labelled form
Rattus norvegicus [18] = experiment: Anti-hypertensive activity in […] rat assessed as induction of kaliuresis administered orally as single dose on day 2,3 and 4 measured for 7 hrs post dose; format: functional; conditions: tested as the 2H-labelled form
Method in brief: as §1

[19] = Equilibrium solubility of compound at pH 6.8; format: physicochemical; conditions: buffer
[20] = biological target: T1, Serine/threonine-protein kinase WNK1; experiment: Allosteric inhibition of WNK1 (unknown origin) expressed in HEK293 cells co-expressing flag-OSR1 assessed as reduction in sorbitol-stimulated OSR1 phosphorylation preincubated with compound for 2.5 hrs followed co-administration with sorbitol measured after 1 hr by AlphaLISA assay; format: cell-based
Mus musculus [21] = experiment: Anti-hypertensive activity in po dosed human WNK1 transgenic FVB mouse assessed as reduction in blood pressure administered via gavage measured every 10 minutes for 15 seconds after 6 to 12 hrs; format: functional, organism-based; conditions: tested as the 2H-labelled form
Method in brief: as §3

[22] = biological target: Tyrosine-protein kinase Fer (Homo sapiens) (UniProt P16591); experiment: Inhibition of human FER (542 to 822 residues) expressed in bacterial expression system at 10 uM by kinomescan assay
Method in brief: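 KINOMEscan panel of 440 human kinases, with test compound screened at a single concentration of 10 μM. Read-out is percent inhibition. Hits above 35% inhibition are flagged.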

Rattus norvegicus [23] = experiment: Anti-hypertensive activity in SHR rat assessed as induction of diuresis administered orally as single dose on day 2,3 and 4 measured for 7 hrs post dose; format: functional; conditions: tested as the 2H-labelled form
Method in brief: as §1

Rattus norvegicus [24] = experiment: Anti-hypertensive activity in […] rat assessed as induction of natriuresis administered orally as single dose on day 2,3 and 4 measured for 7 hrs post dose; format: functional; conditions: tested as the 2H-labelled form
Method in brief: as §1

[25] = Plasma concentration in human WNK1 transgenic FVB mouse at 30 mg/kg, po via gavage up to 7 hrs; format: ADME, organism-based
Method in brief: as §2

[26] = Plasma concentration in human WNK1 transgenic FVB mouse at 30 mg/kg, po via gavage at 7 hrs post dose; format: ADME, organism-based
Method in brief: as §2

[27] = Ratio of Cp in human WNK1 expressing transgenic FVB mouse at 30 mg/kg, po to IC50 for WNK1 (unknown origin) expressed in HEK293 cells
Method in brief: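 Separate PK cohort of FVB mice overexpressing human WNK1, given a single oral dose of 30 mg kg−1 (n = 3); venous blood sampled over time for plasma concentration. Plasma level compared against the cellular IC50 from AlphaLISA readout of WNK-mediated phosphorylation of exogenous OSR1 in HEK293 cells.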

Mus musculus [28] = experiment: Anti-hypertensive activity in human WNK1 transgenic FVB mouse assessed as reduction in systolic blood pressure at 30 mg/kg, po via gavage measured every 10 minutes for 15 seconds; format: functional, organism-based
Method in brief: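 Conscious FVB mice transgenic for human WNK1, fitted with implanted radiotelemetry devices, received single oral doses. Systolic blood pressure was expressed as peak and time-weighted average change against the 24 h pre-dose baseline. Heart rate was also monitored. n = 4 per group, mean ± SEM, two-way ANOVA with Bonferroni post-test versus vehicle. Plasma exposure was measured in a separate cohort (n = 3).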

T1 sequence (Q9H4A3 whole entry, the tested form may be a part): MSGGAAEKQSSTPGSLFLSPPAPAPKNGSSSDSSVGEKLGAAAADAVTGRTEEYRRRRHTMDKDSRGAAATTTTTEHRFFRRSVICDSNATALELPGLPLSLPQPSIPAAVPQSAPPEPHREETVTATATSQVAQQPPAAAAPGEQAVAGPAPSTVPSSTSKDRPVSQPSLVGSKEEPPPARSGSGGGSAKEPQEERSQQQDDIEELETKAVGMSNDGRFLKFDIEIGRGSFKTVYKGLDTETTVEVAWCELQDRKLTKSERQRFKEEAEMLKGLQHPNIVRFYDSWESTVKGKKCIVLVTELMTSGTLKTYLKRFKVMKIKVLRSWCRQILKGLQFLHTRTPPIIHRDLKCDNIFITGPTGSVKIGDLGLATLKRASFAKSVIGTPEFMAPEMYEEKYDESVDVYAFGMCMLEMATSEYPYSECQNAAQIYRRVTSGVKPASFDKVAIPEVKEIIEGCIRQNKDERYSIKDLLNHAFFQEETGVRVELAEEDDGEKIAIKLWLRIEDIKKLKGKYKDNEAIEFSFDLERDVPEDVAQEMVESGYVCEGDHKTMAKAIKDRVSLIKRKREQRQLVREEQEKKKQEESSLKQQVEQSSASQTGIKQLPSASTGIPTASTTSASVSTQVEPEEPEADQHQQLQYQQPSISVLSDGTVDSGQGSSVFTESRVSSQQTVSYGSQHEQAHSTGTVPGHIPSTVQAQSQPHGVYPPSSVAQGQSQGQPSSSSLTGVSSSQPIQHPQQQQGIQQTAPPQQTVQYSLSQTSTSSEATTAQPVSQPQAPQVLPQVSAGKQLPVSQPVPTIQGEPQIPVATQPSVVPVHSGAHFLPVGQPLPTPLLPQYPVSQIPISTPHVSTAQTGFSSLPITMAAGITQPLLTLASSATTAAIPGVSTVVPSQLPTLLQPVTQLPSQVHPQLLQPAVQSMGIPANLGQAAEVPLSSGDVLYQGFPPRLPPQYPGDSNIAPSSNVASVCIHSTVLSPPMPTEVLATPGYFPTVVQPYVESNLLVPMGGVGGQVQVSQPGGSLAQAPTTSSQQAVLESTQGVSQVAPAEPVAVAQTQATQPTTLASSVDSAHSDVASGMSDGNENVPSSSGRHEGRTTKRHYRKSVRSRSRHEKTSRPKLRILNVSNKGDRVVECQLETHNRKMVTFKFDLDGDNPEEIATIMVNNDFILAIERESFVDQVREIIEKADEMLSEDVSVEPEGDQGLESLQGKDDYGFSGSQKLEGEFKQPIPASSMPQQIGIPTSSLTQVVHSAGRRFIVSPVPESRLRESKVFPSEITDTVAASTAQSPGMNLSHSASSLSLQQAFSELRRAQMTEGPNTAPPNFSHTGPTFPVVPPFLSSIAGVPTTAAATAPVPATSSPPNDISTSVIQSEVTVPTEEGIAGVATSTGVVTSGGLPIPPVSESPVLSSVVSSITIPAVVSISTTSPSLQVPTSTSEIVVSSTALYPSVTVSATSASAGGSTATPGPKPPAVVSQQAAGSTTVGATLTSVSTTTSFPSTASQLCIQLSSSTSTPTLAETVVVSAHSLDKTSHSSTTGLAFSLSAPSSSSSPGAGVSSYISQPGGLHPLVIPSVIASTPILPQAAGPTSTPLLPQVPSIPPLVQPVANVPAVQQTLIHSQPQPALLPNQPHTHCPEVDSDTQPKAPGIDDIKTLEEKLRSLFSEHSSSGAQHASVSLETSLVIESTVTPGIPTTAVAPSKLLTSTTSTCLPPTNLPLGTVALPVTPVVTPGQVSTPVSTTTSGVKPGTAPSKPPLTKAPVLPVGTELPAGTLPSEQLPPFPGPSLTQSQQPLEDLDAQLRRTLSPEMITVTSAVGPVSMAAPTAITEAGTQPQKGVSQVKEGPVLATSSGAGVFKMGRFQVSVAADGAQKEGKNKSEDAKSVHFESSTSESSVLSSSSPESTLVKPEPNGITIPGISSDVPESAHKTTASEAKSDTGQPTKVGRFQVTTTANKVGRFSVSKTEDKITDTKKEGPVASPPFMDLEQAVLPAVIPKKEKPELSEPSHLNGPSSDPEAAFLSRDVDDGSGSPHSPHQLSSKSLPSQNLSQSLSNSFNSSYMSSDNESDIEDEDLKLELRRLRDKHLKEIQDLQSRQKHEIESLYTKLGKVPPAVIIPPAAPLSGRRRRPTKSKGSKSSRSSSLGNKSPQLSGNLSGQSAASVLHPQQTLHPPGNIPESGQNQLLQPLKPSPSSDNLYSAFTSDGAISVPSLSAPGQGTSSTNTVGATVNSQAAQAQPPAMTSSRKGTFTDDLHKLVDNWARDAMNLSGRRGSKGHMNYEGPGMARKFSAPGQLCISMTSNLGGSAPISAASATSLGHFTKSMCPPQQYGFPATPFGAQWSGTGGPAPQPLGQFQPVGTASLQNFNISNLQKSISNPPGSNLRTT
Chain of Tyrosine-protein kinase Fer (Homo sapiens) (P16591 whole entry, looked up, the tested form may be a part): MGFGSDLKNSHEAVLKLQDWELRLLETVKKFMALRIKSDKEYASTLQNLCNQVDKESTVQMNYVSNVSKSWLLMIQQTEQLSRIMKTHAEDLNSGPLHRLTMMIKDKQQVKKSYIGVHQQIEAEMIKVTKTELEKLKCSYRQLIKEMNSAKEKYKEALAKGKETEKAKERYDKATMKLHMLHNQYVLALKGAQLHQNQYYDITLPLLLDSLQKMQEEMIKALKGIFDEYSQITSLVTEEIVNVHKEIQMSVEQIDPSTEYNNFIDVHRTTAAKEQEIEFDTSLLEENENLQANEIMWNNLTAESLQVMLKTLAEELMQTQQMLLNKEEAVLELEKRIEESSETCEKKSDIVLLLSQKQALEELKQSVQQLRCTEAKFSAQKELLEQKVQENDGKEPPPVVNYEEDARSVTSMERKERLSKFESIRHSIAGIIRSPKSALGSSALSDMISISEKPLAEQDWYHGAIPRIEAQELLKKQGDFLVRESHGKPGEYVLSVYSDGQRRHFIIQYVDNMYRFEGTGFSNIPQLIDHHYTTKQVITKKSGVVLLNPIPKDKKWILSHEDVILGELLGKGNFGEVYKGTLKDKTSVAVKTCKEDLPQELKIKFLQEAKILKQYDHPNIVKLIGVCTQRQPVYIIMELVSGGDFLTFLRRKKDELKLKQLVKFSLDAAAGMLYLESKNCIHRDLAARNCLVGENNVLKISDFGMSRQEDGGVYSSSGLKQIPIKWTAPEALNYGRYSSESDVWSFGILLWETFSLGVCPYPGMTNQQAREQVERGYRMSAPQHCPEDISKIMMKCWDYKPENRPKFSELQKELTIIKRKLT
Chain of Tyrosine-protein kinase BTK (Homo sapiens) (Q06187 whole entry): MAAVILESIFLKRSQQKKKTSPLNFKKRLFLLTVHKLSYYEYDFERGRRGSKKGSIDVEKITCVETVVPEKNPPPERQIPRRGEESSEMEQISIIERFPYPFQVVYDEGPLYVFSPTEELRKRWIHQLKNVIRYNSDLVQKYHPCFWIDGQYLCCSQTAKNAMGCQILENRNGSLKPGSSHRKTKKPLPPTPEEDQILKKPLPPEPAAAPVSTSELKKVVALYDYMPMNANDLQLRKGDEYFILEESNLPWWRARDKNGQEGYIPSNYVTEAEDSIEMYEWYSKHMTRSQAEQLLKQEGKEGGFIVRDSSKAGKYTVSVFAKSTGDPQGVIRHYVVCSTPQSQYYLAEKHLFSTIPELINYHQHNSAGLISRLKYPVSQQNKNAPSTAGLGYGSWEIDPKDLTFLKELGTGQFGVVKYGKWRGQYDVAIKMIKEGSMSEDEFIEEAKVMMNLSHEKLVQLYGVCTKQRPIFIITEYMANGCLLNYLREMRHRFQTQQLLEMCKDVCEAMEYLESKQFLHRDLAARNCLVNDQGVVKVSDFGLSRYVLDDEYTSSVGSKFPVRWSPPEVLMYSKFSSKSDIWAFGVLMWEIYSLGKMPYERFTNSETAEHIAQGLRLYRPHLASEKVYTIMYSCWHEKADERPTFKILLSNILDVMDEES

Structure (SMILES): COc1cccc(-c2cc(C(=O)N(C)[C@@H]3CCN(Cc4ccc(Cl)cc4)C3)c3ccccc3n2)c1
IC50 [1]: 750 nM

Structure (SMILES): N=C(N)NC(=O)c1nc(Cl)c(N)nc1N
Activity (Rattus norvegicus [2]): Active
Activity (Rattus norvegicus [3]): Active

Structure (SMILES): CNc1nc(-c2cc(C(=O)N3CCN(Cc4ccc(Cl)cc4)CC3)ccn2)cs1
IC50 [1]: 106 nM

Structure (SMILES): CNc1nc(-c2cc(C(=O)N3CCN(Cc4ccc(Cl)cc4)CC3)c(Cl)cn2)cs1
Cp (Mus musculus [6]): > 2 µM
clearance [7]: 36 mL/min/kg
Cmax [8]: 113 nM
inhibition [9]: Active
AUC at 7 h [10]: 0.279 µM·h
Activity (Rattus norvegicus [11]): Active
Activity (Rattus norvegicus [12]): Active
Activity (Mus musculus [13]): Dose-dependent effect
bioavailability [14]: 21%
half-life [15]: 13 min
Activity (Rattus norvegicus [16]): Active
Activity (Rattus norvegicus [17]): Active
Activity (Rattus norvegicus [18]): Dose-dependent effect
solubility thermodynamic [19]: 55 µM (≈ 25.4 µg/mL)
IC50 [20]: 352 nM
Activity (Mus musculus [21]): Dose-dependent effect
inhibition [22]: Active
Activity (Rattus norvegicus [23]): Dose-dependent effect
IC50 [1]: 4 nM
Activity (Rattus norvegicus [24]): Dose-dependent effect

Structure (SMILES): COc1cccc(-c2cc(C(=O)N3CCN(Cc4ccc(Cl)cc4)CC3)ccn2)c1
IC50 [1]: 971 nM

Structure (SMILES): CNc1nc(-c2ccc3c(c2)CCN3C(=O)c2ccccc2OCc2ccc(Cl)cc2)cs1
clearance [7]: 108 mL/min/kg
Cmax [8]: 2 nM
AUC at 7 h [10]: 0.014 µM·h
bioavailability [14]: 1.4%
IC50 [1]: 420 nM

Structure (SMILES): [2H]C([2H])([2H])Nc1nc(-c2cc(C(=O)N3CCN(Cc4ccc(Cl)cc4)CC3)c(Cl)cn2)cs1
clearance [7]: 24 mL/min/kg
Cmax [8]: 308 nM
AUC at 7 h [10]: 0.811 µM·h
concentration at 7 h [25]: 1000 nM
concentration at 7 h [26]: 1000 nM
bioavailability [14]: 45%
half-life [15]: 15 min
solubility thermodynamic [19]: 19 µM (≈ 8.84 µg/mL)
Ratio [27]: 3
IC50 [20]: 589 nM
IC50 [1]: 6 nM

The next lines start with results.

Ki [4]: 32.4 nM
IC50 [1]: 162 nM
Structure (SMILES): COc1cccc(-c2cccc(-n3cc(CNCC4CCCCC4)c4ccccc43)c2)c1

IC50 [5]: 39 nM
Structure (SMILES): COc1cccc(-c2cc(-n3cc(CNCC4CCCCC4)c4cc(F)ccc43)ccn2)c1

IC50 [1]: 60 nM
Structure (SMILES): COc1cccc(-c2cc(-n3cc(CNCC4CCCCC4)c4ccccc43)ccn2)c1

IC50 [1]: 2140 nM
Structure (SMILES): c1ccc(-c2cccc(-n3cc(CNCC4CCCCC4)c4ccccc43)c2)cc1

half-life [15]: 15 min
solubility thermodynamic [19]: 550 µM (≈ 220 µg/mL)
IC50 [20]: 1390 nM
IC50 [1]: 95 nM
Structure (SMILES): COc1cccc(-c2cc(-n3cc(CNCC(C)C)c4ccccc43)c(C)cn2)c1
Activity (Mus musculus [28]): Active

IC50 [1]: 623 nM
Structure (SMILES): COc1cccc(-c2cc(C(=O)N3CCN(Cc4ccccc4)CC3)c3ccccc3n2)c1
